The results in this text go back to the M2OR odorant receptor database.

The target of this assay is T1, UniProt E9PZ66.
T1 sequence (whole entry): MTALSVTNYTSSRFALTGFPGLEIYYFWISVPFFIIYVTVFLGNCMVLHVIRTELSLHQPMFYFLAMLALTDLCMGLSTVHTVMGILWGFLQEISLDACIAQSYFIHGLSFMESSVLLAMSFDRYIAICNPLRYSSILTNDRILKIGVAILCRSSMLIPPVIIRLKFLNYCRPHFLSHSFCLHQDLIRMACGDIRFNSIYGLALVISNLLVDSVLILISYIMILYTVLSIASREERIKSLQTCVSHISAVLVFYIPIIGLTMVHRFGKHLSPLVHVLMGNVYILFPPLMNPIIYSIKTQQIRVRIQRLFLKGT
The note with it: stereoisomer not certain. An outline of the steps:
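Values were gathered from published papers (main text and supplementary material), with extra details requested from the original authors when needed, and checked for typos and inconsistencies. Each receptor–molecule pair is called responsive (active) if the original authors judged the measured signal statistically different from baseline, and non-responsive (inactive) otherwise. Assay methods varied by source, often transient mammalian cell-line luciferase assays. Recorded details include cell line, G-protein, co-transfected protein and tags.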
Take `C=C(CC)CCCC(C)(C)O`: the “odorant receptor agonist call” value was “inactive”.

As to `C=CC(C)=CCC=C(C)CCC=C(C)C`, the “odorant receptor agonist call” value was “inactive”.

For `CC(=O)C=CC1=C(C)CCCC1(C)C`, the “odorant receptor agonist call” value is “inactive”.

Consider `O=C(OCc1ccccc1)c1ccccc1O`, for which the “odorant receptor agonist call” value was “inactive”.

As for `CCc1ccccc1O`, the “odorant receptor agonist call” value was “inactive”.

Consider `CC(C)=C1CCC(C)CC1=O` (stereo not drawn), for which the “odorant receptor agonist call” value was “inactive”.

For `CC=CC(=O)C1=C(C)CCCC1(C)C`, the “odorant receptor agonist call” value is “inactive”.

Consider `CNc1ccccc1C(=O)OC`, for which the “odorant receptor agonist call” value is “inactive”.

In the case of `C=CC(=C)CCC=C(C)C`, the “odorant receptor agonist call” value was “inactive”.

With `CCCCCC(C=O)=Cc1ccccc1`, the “odorant receptor agonist call” value is “inactive”.

Consider `OCC=Cc1ccccc1`, for which the “odorant receptor agonist call” value was “inactive”.

On to `CC(C)CS`, for which the “odorant receptor agonist call” value was “inactive”.

Turning to `C1CCOC1`, the “odorant receptor agonist call” value is “inactive”.

Consider `Cc1ccc(OC(=O)C(C)C)cc1`, for which the “odorant receptor agonist call” value was “inactive”.

As for `OCCc1ccccc1`, the “odorant receptor agonist call” value is “inactive”.

Consider `CC(=O)OCc1ccc2c(c1)OCO2`, for which the “odorant receptor agonist call” value is “inactive”.

On to `C=CC(=O)CCCCC`, for which the “odorant receptor agonist call” value was “inactive”.

`CCCCCCC=CC=O`: the “odorant receptor agonist call” value was “inactive”.

With `O=C([O-])CCCCCCC(=O)[O-].[H+].[H+]`, the “odorant receptor agonist call” value is “inactive”.

With `CCN(CC)CC`, the “odorant receptor agonist call” value was “inactive”.

Regarding `COC(OC)c1ccccc1`, the “odorant receptor agonist call” value was “inactive”.

For the molecule `CC(CC=O)CCCC(C)(C)O` (stereo not drawn), the “odorant receptor agonist call” value was “inactive”.

For `CCCCCC(C)O` (stereo not drawn), the “odorant receptor agonist call” value was “inactive”.

For `CC=Cc1ccc(OC)cc1`, the “odorant receptor agonist call” value is “inactive”.

Turning to `CCCO`, the “odorant receptor agonist call” value is “inactive”.

As for `CCCCCOC(=O)CC`, the “odorant receptor agonist call” value is “inactive”.

For `CC(C)=CCCC(C)=CCOC(=O)C(C)C`, the “odorant receptor agonist call” value was “inactive”.

Turning to `CCCCCCC(=O)OCCCC`, the “odorant receptor agonist call” value is “inactive”.

Take `CC(C)CCN`: the “odorant receptor agonist call” value was “inactive”.

For `c1ccc2ncccc2c1`, the “odorant receptor agonist call” value was “inactive”.

As to `C=C(C)C1CCC(C)C(O)C1` (stereo not drawn), the “odorant receptor agonist call” value was “inactive”.

As for `CC1CCC(C(C)C)C(=O)C1` (stereo not drawn), the “odorant receptor agonist call” value was “inactive”.

In the case of `CCCCCCCCCC=CC=O`, the “odorant receptor agonist call” value was “inactive”.
